# Only some compounds are listed: those with a hit (about 3.5% of all), similar ones and a draw of the others.
# RGS4 pot: RGS4 potentiators or activators, primary screen, cell-based, HEK293 M3R inducible RGS4, calcium flux. carbachol calcium flux Fluo4; stronger effect = lower value. AID 463111, 2010. 0.92% of 310,000 active. B-score at 10 µM;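 active means B-score of the integrated calcium signal more than 4 SD below the library mean, with starting fluorescence not abnormally high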;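 further: negative B-score means reduced calcium response which marks RGS4 activation or potentiation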
#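 test system = HEK293 cells with stable M3R and inducible RGS4 | schedule = recording 10 s baseline at 1 Hz, 100 s post-agonist | technique = Fluo4-AM (2 µM) calcium-flux fluorescence, kinetic read | measure = Agonist-evoked peak-minus-minimum fluorescence over baseline, integrated ratio, B score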
# MrgX1 agonist: agonists of human MrgX1 receptor, primary screen, HEK293 cells, Fluo-4 calcium flux. B-score at 10 µM. AID 588627, 2011. 0.44% of 310,000 active. Fluo-4 calcium fluorescence, agonist mode; stronger effect = higher value. Mas-related G-protein coupled receptor member X1 (Homo sapiens), Q96LB2;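 active means calcium response B-score plate-corrected fluorescence ratio at least 3 library SD, with starting fluorescence B-score inside 5 SD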
# Target sequence (Q96LB2 whole entry, looked up): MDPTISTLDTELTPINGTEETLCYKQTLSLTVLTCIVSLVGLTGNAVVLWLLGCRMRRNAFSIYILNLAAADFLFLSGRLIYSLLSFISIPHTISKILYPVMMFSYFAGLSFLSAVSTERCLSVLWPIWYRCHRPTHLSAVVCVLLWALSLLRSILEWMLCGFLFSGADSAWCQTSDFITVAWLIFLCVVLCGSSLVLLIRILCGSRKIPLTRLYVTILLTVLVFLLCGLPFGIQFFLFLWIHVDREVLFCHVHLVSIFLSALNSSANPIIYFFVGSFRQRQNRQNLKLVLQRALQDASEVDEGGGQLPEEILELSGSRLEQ
#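 times = overnight plating, then 30 min 37 °C plus 30 min room-temperature dye loading | assay system = stable human MrgX1 HEK293 cell line | input = fifteen thousand cells per well | signal = kinetic calcium dye fluorescence, Fluo-4 NW | dosing = compound delivered in addition one of three | read-out = B-scored fluorescence response ratio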
# MrgX1 antagonist: antagonists of human MrgX1 receptor, primary screen, HEK293 cells, Fluo-4 calcium flux | Mas-related G-protein coupled receptor member X1 (Homo sapiens), Q96LB2 | BAM8-22 antagonism; stronger effect = lower value | B-score at 10 µM | 1.3% of 310,000 active;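 active means calcium-response B-score plate-corrected more than 3 library SD below zero, starting fluorescence within 5 deviations, no agonist response on first addition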;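 further: peak minus trough fluorescence over baseline after final BAM8-22 challenge near maximal dose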
# RGS4 inh: RGS4 inhibitors, primary screen, cell-based, HEK293 M3R inducible RGS4, calcium flux; Regulator of G-protein signaling 4 (Homo sapiens), P49798; Fluo-4 calcium flux; stronger effect = higher value; triggered by carbachol at its EC20; B-score at 10 µM; 0.45% of 310,000 active;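 active means B-score, a plate-corrected calcium signal, over three deviations above library mean, with baseline fluorescence within five deviations of library mean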;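 further: RGS4 expression induced by doxycycline in cells with stable M3 receptor; B-score is computed from the integrated fluorescence ratio over baseline after carbachol; higher B-score means a larger calcium signal and so more RGS4 inhibition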
# Target sequence (P49798 whole entry, looked up): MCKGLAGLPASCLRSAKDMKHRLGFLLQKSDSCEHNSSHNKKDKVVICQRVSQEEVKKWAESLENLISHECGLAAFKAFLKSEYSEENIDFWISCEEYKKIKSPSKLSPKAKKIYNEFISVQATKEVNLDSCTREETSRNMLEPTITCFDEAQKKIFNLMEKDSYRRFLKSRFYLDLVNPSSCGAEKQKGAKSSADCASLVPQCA
# MrgX1 PAM: positive allosteric modulators of MrgX1, primary screen, HEK293 cells, Fluo-4 calcium flux. Mas-related G-protein coupled receptor member X1 (Homo sapiens), Q96LB2. FDSS; stronger effect = higher value. B-score at 10 µM. 0.63% of 310,000 active. AID 588675, 2011;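 active means plate-corrected calcium response at least 3 library SD above typical, normal starting fluorescence, not activating the receptor alone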;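 further: compound read alongside a low EC10 to EC30 dose of BAM8-22 agonist; peak minus trough fluorescence over baseline measured at the second addition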
# The depositor's hits bear a star; i = inactive; nt = no result given.
SMILES,RGS4 pot,MrgX1 agonist,MrgX1 antagonist,RGS4 inh,MrgX1 PAM
CCn1c(C)nc2cc(C(=O)NNC(=S)NC(=O)c3ccccc3)ccc21,i,i,i,i,7.4*
CS(=O)(=O)C1=NSC2=NC(=O)/C(=C\c3ccc(OC(=O)c4ccco4)cc3)C(=N)N21,i,i,i,i,25*
O=C(/C=C/c1ccc(F)cc1)NC(=S)NNC(=O)[C@H]1C[C@@H]1c1ccccc1,i,43*,i,i,i
O=C(CSc1nnc(-c2ccccc2Cl)o1)N1CCCC1,i,i,i,i,i
CN1CCN(c2ccccc2/C=C2/C(=O)Nc3ccccc32)CC1,-8.5*,i,i,i,i
CCOc1cc(/C=N/N=C/c2ccc(O)c(OCC)c2)ccc1O,i,i,i,i,i
CCOC(=O)c1c(CC(C)C)csc1NC(C)=O,i,i,i,i,i
CCn1cc(/C=N\NC(=O)c2ccc(F)cc2)cn1,i,i,i,i,i
Cc1ccc(NC(=O)[C@@H]2CCC(=O)N2C2OC(=O)c3ccccc32)cc1Cl (some centres not stated),i,i,i,i,i
C#CCOCCOCCOCCNc1nc(N2CCN(C(=O)CCCCCCCCCCNC(=O)[C@H]([C@@H](C)CC)n3cc(CCCCCN)nn3)CC2)nc(N2CCN(C(=O)CCCCCCCCCCNC(=O)[C@H](CO)n3cc(CCCCCN)nn3)CC2)n1,nt,108*,i,nt,i
Cn1cc(C(C[N+](=O)[O-])c2ccccc2)c2ccccc21 (configuration not stated),i,i,i,i,i
Cc1ccccc1Oc1ccc(NC(=O)C2CC=CCC2C(=O)O)cc1 (configuration not stated),i,i,i,i,i
Cc1cc(C)c(C(=O)COC(=O)c2ccc([N+](=O)[O-])o2)cc1C,-7.5*,i,i,i,i
COc1ccc(N2C(=O)C(Cl)=C(NCc3ccccc3)C2=O)cc1,i,i,i,i,i
O=C1CCCCCCC1Sc1ccccc1[N+](=O)[O-] (configuration not stated),i,i,i,i,15*
Cc1nc(-c2cccc(NC(=O)c3cccs3)c2)cs1,i,i,i,i,i
COc1cc(=O)[nH]c(SCC(=O)Nc2ccc3ccccc3c2)n1,i,i,i,i,i
O=C1Nc2ccccc2C1=Nc1ccc(Br)cc1,i,i,i,i,i
Cc1oc2c(cc(NS(=O)(=O)c3ccc(C(C)C)cc3)c3ccccc32)c1C(=O)O,-8.6*,i,i,i,i
Cc1[nH]n(-c2ccccc2)c(=O)c1C(c1ccc(O)c([N+](=O)[O-])c1)c1c(C)[nH]n(-c2ccccc2)c1=O,i,i,i,5.1*,i
O=[N+]([O-])c1ccc(-c2csc(N3CCCCCC3)n2)cc1,i,i,i,i,9.1*
Cn1cc(/C=N/n2cnc3sc4c(c3c2=O)CCCC4)c2ccccc21,i,i,i,i,i
CCOC(=O)c1ccc(NC(=O)COc2ccc(CNC3CCCCC3)cc2OC)cc1,-7.5*,i,i,i,i
CCCCOP(=O)(c1ccc(N(C)C)cc1)C(Nc1ccccc1)c1ccccc1 (configuration not stated),-7.3*,i,i,i,i
C(=N\n1cnnc1)/c1ccccn1,i,i,i,i,i
SMILES,RGS4 pot,MrgX1 agonist,MrgX1 antagonist,RGS4 inh,MrgX1 PAM
Cn1cccc1C(=O)OCC(=O)NC1CCS(=O)(=O)C1 (configuration not stated),i,i,i,i,i
COc1cccc(OC)c1NC(=O)Cn1nc(C)c2ccccc2c1=O,i,i,i,i,i
Cc1cc(/C=C2/C(=N)N3C(=NC2=O)SN=C3S(C)(=O)=O)c(C)n1-c1ccccc1F,i,i,i,i,11*
COCCN(C(=S)Nc1cccc(C)c1)C(C)c1cccs1 (configuration not stated),i,i,i,i,i
Cc1ccc(S(=O)(=O)NCCC(=O)Nc2nccs2)cc1,i,i,i,i,i
Oc1c(Br)cc(Br)cc1CNc1cnc2ccccc2c1,i,i,i,i,i
CC1(C(=O)NCC2CCCO2)Oc2cccnc2NC1=O (configuration not stated),i,i,i,i,i
C=CCc1ccc(OCCCCCN2CCOCC2)c(OC)c1,-7.5*,i,i,i,i
CC(C)Oc1ccc(C(=O)OC(C)C(=O)NC2CCCCC2C)cc1 (configuration not stated),i,i,i,i,i
COc1cc(/C=C2\SC(=S)N(C(Cc3ccccc3)C(=O)O)C2=O)ccc1O (configuration not stated),i,56*,i,i,i
Cc1ccc(C(=O)N/C(=C\c2ccc(-c3ccc([N+](=O)[O-])cc3)o2)C(=O)NC2CCS(=O)(=O)C2)cc1 (configuration not stated),i,i,-4.9*,i,i
CC(C)CCN1C(=O)c2ccc(C(=O)Nc3ccccc3C(=O)O)cc2C1=O,-7.1*,i,i,i,i
COC(=O)c1ccccc1CON1C(=O)C(C)(C)N(OCc2ccccc2C(=O)OC)C(=O)C1(C)C,i,i,-8.1*,i,i
COc1ccc(-c2csc(=Nc3ccccc3)n2CCO)cc1,i,i,i,i,15*
O=C(NCC1CCN(Cc2ccc(Cl)cc2)CC1)C1CCCN(c2ncnc3c2nc2n3CCCCC2)C1 (configuration not stated),-7.2*,i,i,i,i
N=c1c(-c2nc3ccccc3[nH]2)cc(C(=O)c2cccs2)nn1-c1ccccc1,-8.6*,i,i,i,i
Cc1cc(C)c2c(c1)C(=O)/C(=C/c1ccc(C(=O)O)cc1)CC2,i,i,i,i,16*
O=C(NCCc1ccccc1)Nc1ccc2c(c1)OCO2,i,i,i,i,i
Cc1ccc2c(c1)S/C(=C/c1ccc[n+](C)c1)N2CCO,-7*,i,i,i,i
CCC(=O)Nc1nc(C)c(-c2csc(Nc3cccc(O)c3)n2)s1,-7.3*,i,-5.4*,i,i
CCCCNC(=O)COC(=O)c1ccc(C)c(NC(=O)c2ccco2)c1,i,i,i,i,i
O=C(/C=C/c1ccccc1)CC(O)(c1ccccc1)C(F)(F)C(F)F (configuration not stated),-8.9*,i,i,i,i
CC(C)c1nn2c(N)c(/C=C3\C=Nc4ccccc43)c(=O)nc2s1,i,i,i,i,13*
